Fh CTSL1 inh = blocks F. hepatica cathepsin L1 in PFM18AAP counter-screen; recombinant F. hepatica cathepsin L1, Z-Leu-Arg-MCA fluorescence; inhibition, % at 5.96 µM; 300,000 tested, 0.49% active;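 active = inhibition above the mean of all tested compounds plus 3 SD, set per screening campaign, cut at about 17% in these data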;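 note: 0% = plate median of test compound wells and 100% = 1 µM Z-Phe-Ala-diazomethylketone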
UBC9 SUMO inh = SUMOylation inhibition. P63279. HTRF SUMOylation assay, SAE1/SAE2 + UBC9, in vitro. inhibition, % at 35 µM. 290,000 tested, 0.36% active; in the data active = inhibition above about 50%, passing the limit was not always enough
IMP-1 inhibitor = blocks Pseudomonas aeruginosa IMP-1 metallo-beta-lactamase; purified IMP-1, nitrocefin hydrolysis, epi-absorbance fluorescence; inhibition, % at 5.6 µM; 290,000 tested, 0.45% active;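 active = inhibition above the mean plus 3 SD of all compounds in the same screening run, cut at about 4.5% in these data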;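 note: 0% = IMP-1 with DMSO and 100% = DMSO wells lacking enzyme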
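System – purified recombinant IMP-1 beta-lactamase · Input – IMP-1 dispensed at 0.2 nM · Timing – 15 min preincubation plus 25 min reaction at 25 °C · Signal – Epi-absorbance fluorescence, 480 nm excitation, 530 nm emission · Measure – percent IMP-1 inhibition derived from blank-referenced optical density · Controls – Enzyme-plus-DMSO low control, enzyme-free DMSO high control · Replication – singlicate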
pCIP destab = compounds decreasing mouse p/CIP protein stability; Q05BA5; decrease of EGFP signal, % at 10 µM; AID 1984; F442A p/CIP-EGFP cells, EGFP fluorescence, 16 h; 290,000 tested, 0.01% active;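 active = EGFP signal decrease of at least 30% at 10 µM or well 3 SD below plate mean, unless failing retest; inactive = the rest, including hits failing retest or dose response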
Target sequence (Q05BA5 1-1403): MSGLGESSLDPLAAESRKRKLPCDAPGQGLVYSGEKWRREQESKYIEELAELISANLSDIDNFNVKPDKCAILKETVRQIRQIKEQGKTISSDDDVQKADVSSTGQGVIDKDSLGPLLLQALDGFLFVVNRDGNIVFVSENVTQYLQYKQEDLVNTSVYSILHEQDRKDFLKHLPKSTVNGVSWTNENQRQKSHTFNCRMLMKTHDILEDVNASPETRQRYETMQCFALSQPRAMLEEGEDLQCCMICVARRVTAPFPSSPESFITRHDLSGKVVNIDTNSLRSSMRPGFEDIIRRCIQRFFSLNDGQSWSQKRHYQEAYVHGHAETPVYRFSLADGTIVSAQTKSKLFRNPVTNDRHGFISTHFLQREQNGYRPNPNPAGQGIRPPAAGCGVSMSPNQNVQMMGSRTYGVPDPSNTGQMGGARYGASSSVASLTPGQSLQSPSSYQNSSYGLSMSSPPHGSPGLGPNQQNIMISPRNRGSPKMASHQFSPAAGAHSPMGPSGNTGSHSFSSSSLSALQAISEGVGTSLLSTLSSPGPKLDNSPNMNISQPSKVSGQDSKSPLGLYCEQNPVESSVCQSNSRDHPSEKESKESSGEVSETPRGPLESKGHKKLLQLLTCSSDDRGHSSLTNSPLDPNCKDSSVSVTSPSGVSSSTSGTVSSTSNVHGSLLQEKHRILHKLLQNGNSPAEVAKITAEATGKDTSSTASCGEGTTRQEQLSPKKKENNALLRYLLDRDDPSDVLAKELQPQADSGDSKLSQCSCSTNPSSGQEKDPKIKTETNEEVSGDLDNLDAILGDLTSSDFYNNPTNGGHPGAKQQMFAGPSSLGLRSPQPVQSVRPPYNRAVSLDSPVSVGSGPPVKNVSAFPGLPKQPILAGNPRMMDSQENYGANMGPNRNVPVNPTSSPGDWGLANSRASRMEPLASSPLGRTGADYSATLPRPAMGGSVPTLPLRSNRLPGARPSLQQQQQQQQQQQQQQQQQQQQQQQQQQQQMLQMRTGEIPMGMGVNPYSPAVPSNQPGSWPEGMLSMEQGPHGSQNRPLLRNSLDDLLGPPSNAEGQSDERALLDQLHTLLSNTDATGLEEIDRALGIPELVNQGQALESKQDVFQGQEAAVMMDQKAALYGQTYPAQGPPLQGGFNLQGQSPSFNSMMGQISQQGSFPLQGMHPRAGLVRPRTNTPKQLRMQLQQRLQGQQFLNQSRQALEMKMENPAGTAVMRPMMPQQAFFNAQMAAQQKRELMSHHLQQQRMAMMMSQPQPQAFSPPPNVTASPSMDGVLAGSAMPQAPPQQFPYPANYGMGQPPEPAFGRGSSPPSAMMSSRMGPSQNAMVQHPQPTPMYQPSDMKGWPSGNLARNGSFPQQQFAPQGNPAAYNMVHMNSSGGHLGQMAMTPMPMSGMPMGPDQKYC
T cell HTS = T cell immune modulation candidate | 2C CD8+ T cell-vesicle binding, flow cytometry; hits give low values | response (vesicle binding), % at 7 µM | 330,000 tested, 0.068% active;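 active = response, share of CD8 T cells binding vesicles, and their 90th percentile fluorescence all below set limits, cut at about 80% in these data, passing the limit was not always enough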;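 note: values below 100% mean blocked vesicle binding to the CD8+ T cells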
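Material: 2C TCR transgenic mouse naive CD8+ T cells, MACS-purified. Also added: QL9-charged Drosophila Ld/ICAM-1/B7-1 vesicles. Timing: binding 1.5 h at 37 °C. Measured by: high-throughput flow cytometry with anti-B7-1 and anti-CD8 staining. Read-out: percent CD8+ FL2 mean versus row control. Controls: Unloaded micro-vesicles (low), QL9 vesicles with 0.7% DMSO (high).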
VIM-2 inh = inhibitors of Pseudomonas aeruginosa VIM-2 metallo-beta-lactamase | purified VIM-2, nitrocefin hydrolysis, epi-absorbance fluorescence | inhibition, % at 5.6 µM | 290,000 tested, 0.89% active;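 active = inhibition above the mean of all tested compounds plus 3 SD, cutoff set per screening run, cut at about 7.5% in these data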;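 note: red hydrolysis product quenches plate fluorescence so inhibitors raise well fluorescence; 0% = enzyme with DMSO and 100% = DMSO without enzyme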
The depositor's hits bear a star; i = inactive; nt = no result shown. Only some compounds are listed: those with a hit (about 1.9% of all), similar ones and a draw of the others.

SMILES	Fh CTSL1 inh	UBC9 SUMO inh	IMP-1 inhibitor	pCIP destab	T cell HTS	VIM-2 inh
O=C(OCCN1CCOCC1)c1ccccc1	-0.5	18.8	1.8	-6.1	309.4	0.9
Cc1ccccc1CS(=O)(=O)c1nnc([C@H](CC(C)C)NC(=O)OC(C)(C)C)o1	82.2*	24.1	-3.1	-6.0	228.8	-4.4
COc1cc(CCCN2C(N)=NC[C@H]2Cc2ccc(O)cc2)cc(OC)c1OC	-3.2	8.5	nt	-3.8	237.8	nt
CN(C(=O)Nc1cnccc1C(F)(F)F)C1CCCCC1	-1.8	8.0	-2.0	-5.4	464.6	-2.7
c1coc(-c2nnc3sc(-c4cccs4)nn23)c1	1.5	27.8	-0.4	-10.2	304.3	7.9*
O=S(=O)(c1cnc[nH]1)N1CCN(c2ccc(Cl)cc2)CC1	0.4	-2.7	-4.0	11.6	207.4	-1.8
CCOC(=O)Cn1nc(Cc2ccccc2)c2ccccc2c1=O	2.7	1.3	0.6	5.6	271.3	-1.1
N#Cc1cc2cc3c(cc2nc1N1CCOCC1)OCO3	-1.2	22.8	4.5*	6.1	336.5	-0.8
CC(C)(C)OC(=O)N[C@@H](CCCCNC(=O)OCc1ccccc1)c1nnc([C@H](CCCCNC(=O)OCc2ccccc2)NC(=O)OC(C)(C)C)o1	5.7	-10.8	nt	-0.1	i	nt
Cc1cc(NCCN2CCOCC2)c2ccc3ccccc3c2n1	1.2	19.2	-3.3	9.6	347.9	8.8*
Cc1ccc(NC(=O)COC(=O)C(CC(C)C)N2C(=O)C3CC=CCC3C2=O)c(C)c1 (stereo not given)	16.9*	-4.6	-3.8	-11.6	612.5	-1.8
Cc1sc2ncnc(NCC(O)c3ccc([N+](=O)[O-])cc3)c2c1C (stereo not given)	-3.8	16.6	-1.8	-16.2	178.8	2.4
Cn1c2ccc(F)cc2c2nnc(SCCN3CCCCC3)nc21	nt	-16.0	-2.4	9.3	nt	12.2*
Cc1cc(C(=O)NCc2ccccc2Cl)c2ccccc2n1	4.0	-2.3	-5.6	-12.8	164.8	-3.6
CCC(=O)Nc1nnc(S(=O)(=O)N(C)Cc2ccco2)s1	-1.1	nt	-3.5	-7.5	541.6	-3.9
CC(Nc1nc(-c2ccc(F)cc2)cs1)c1nc2cc(Cl)c(Cl)cc2n1CCCO (stereo not given)	5.3	nt	nt	nt	106.1	nt
CCOC(=O)C1=C(C)OC2(O)c3ccccc3C(=O)C12O (stereo not given)	58.6*	94.0*	-0.3	-1.6	260.9	-0.5
COCCNC(=O)C(c1cccs1)N(Cc1ccccc1)C(=O)Cn1nnc2ccccc21 (stereo not given)	-3.7	10.2	-1.3	-4.7	146.3	-4.0
Cn1c(NCCc2ccccc2)cc(=O)n(C)c1=O	-0.5	5.1	2.3	-2.1	386.8	0.2
COc1ccc(C(=O)Nc2ccc(Cl)cc2F)cc1S(=O)(=O)N1CCCC1	nt	nt	nt	nt	574.5	nt
COc1cccc(C(=O)Nc2nnc(CCS(=O)(=O)c3ccc(C)cc3)s2)c1	-1.0	-2.1	0.3	1.3	338.1	7.9*
CCOC(=O)c1cnc(=O)[nH]c1C	-1.4	10.2	nt	5.1	0.0*	nt
COc1ccccc1Nc1cc2cc(Br)ccc2c(=O)[nH]1	47.4*	nt	nt	nt	669.7	nt
CC(C)[C@H](NC(=O)c1ccccc1)C(=O)OCC(=O)c1ccc(S(=O)(=O)N2CCCCC2)cc1	34.7*	nt	nt	nt	335.9	nt
CCOC(=O)CNc1nc(OCC#N)nc(N2CCOCC2)n1	4.3	-21.7	20.0*	6.7	257.6	-1.6
SMILES	Fh CTSL1 inh	UBC9 SUMO inh	IMP-1 inhibitor	pCIP destab	T cell HTS	VIM-2 inh
O=C(COc1ccc2c3c(c(=O)oc2c1)CCCC3)NCCCN1CCOCC1	4.2	3.9	-0.7	-55.6	602.6	10.9*
COc1cc(OC)c2c(C)cc(=O)oc2c1	5.5	26.5	4.9*	6.8	246.6	2.5
COc1ccc(-n2c(O)c(/C=N/NS(=O)(=O)c3cccc([N+](=O)[O-])c3)c3ccccc3c2=O)cc1OC	1.9	22.3	-2.6	-6.7	246.0	-3.0
c1ccc(-c2nnc(-c3ccco3)o2)cc1	-0.6	-5.3	-3.0	-1.8	161.0	-0.6
CCN1CCN(c2ccc(S(=O)(=O)N3CCCCC3)cc2NC(=O)c2ccccc2)CC1	0.9	nt	nt	nt	353.3	nt
Cc1c(/C(O)=C2/C(=O)C(=O)N(CCN3CCOCC3)C2c2cccs2)cnn1-c1ccccc1 (stereo not given)	-6.7	11.4	6.1*	-16.5	267.7	-0.3
CCCc1cc(=O)oc2c(CNc3ccc(OCC)cc3)c(O)ccc12	-1.1	10.9	5.8*	-12.4	232.4	-2.8
CC(=O)N1c2ccc(C)cc2C(c2ccccc2)CC1C (stereo not given)	4.3	6.3	13.8*	7.0	256.6	1.0
O=C(CCn1c(=O)oc2ccccc21)Nc1cccc(Br)c1	2.4	6.1	-0.6	-5.5	345.4	-2.3
O=C(N1CCCC1)C12CC3CC(CC(Cl)(C3)C1)C2	-2.2	14.9	-2.9	-4.7	246.7	-1.9
CC(=O)N1c2ccccc2C(=O)C1N1CCCCC1 (stereo not given)	20.9*	11.2	1.3	6.1	305.9	-0.2
Cc1ccc(OCCOC(=O)c2sc(=S)n(C)c2C)cc1	4.0	-8.0	-2.5	-15.9	327.7	-4.1
COc1ccc(CCN(C)C(=O)COc2ccc(C(=O)c3ccccc3)cc2)cc1OC	2.1	nt	nt	nt	184.2	nt
Cc1[nH]n(-c2ccccc2)c(=O)c1C(c1cccc([N+](=O)[O-])c1O)c1c(C)[nH]n(-c2ccccc2)c1=O	-2.1	62.4*	-1.9	-0.3	199.5	-2.7
CCOC(=O)C(OC(=O)c1sc(=S)n(C)c1C)C(C)=O (stereo not given)	-0.6	10.4	2.2	45.7	211.8	9.2*
Cc1ccccc1OCC(=O)NC(=S)Nc1ccccc1N1CCN(S(C)(=O)=O)CC1	1.0	-36.2	-1.8	-9.1	288.3	-4.4
CCCCCc1cc(=O)oc2c(C(CCN3CCN(c4ccccc4)CC3)c3ccc4c(c3)OCO4)c(OC)cc(OC)c12 (stereo not given)	33.3*	-9.0	nt	-2.3	186.8	nt
CCCCn1nc(C(=O)Nc2ccc3c(c2)OCCO3)c2ccccc2c1=O	nt	nt	nt	nt	i	nt
Cc1nc(NCc2cccnc2)c2c3c(sc2n1)CC(C)CC3 (stereo not given)	-3.3	-2.4	-0.9	-18.9	453.4	9.9*
Cc1ccnc(N/C=C(/NC(=O)c2ccccc2)C(=O)N/N=C\c2ccc(F)cc2)n1	19.8*	-2.3	-3.0	-12.0	340.0	-1.3
Cc1ccc(CNc2ccc3nnc(-c4ccccc4)n3n2)cc1	0.4	27.5	-2.7	-9.7	330.6	-4.2
C=CCNc1nc(-c2ccc(Cl)cc2)cs1	24.5*	-28.9	-4.4	-8.1	277.2	-1.9
COc1ccc(Br)c2oc(SC)cc(=O)c12	-4.8	7.6	-5.9	-13.3	157.0	9.2*

From PubChem BioAssay
